Experiments:
[1] = target: Poly [ADP-ribose] polymerase 1 (Homo sapiens, UniProt P09874)
[2] = system: A549; test: Compound was evaluated for cytotoxic potentiation factor of topotecan in human A549 tumor cell line at 0.4 uM concentration; type: functional
Summary of the method: (§1)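 Exponentially growing cells were exposed to increasing concentrations of cytotoxic drug (temozolomide or topotecan), alone or with PARP-1 inhibitor fixed at 0.4 µM. Drugs were added from DMSO stocks, giving 1% DMSO final. Growth was read by SRB assay and normalised to the 1% DMSO control or to inhibitor alone. PF50 is the ratio of drug GI50 alone to drug GI50 with inhibitor.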

[3] = system: LoVo; test: Cytotoxic potentiation factor of temoxolomide in human LoVo cancer cell line at 0.4 uM concentration; type: functional
Summary of the method: as §1

[4] = system: LoVo; test: Compound was evaluated for cytotoxic potentiation factor of topotecan in human LoVo cancer cell line at 0.4 uM concentration; type: functional
Summary of the method: as §1

[5] = system: A549; test: Cytotoxic potentiation factor of temoxolomide in human A549 tumor cell line at 0.4 uM concentration; type: functional
Summary of the method: as §1

Poly [ADP-ribose] polymerase 1, sequence (P09874 whole entry): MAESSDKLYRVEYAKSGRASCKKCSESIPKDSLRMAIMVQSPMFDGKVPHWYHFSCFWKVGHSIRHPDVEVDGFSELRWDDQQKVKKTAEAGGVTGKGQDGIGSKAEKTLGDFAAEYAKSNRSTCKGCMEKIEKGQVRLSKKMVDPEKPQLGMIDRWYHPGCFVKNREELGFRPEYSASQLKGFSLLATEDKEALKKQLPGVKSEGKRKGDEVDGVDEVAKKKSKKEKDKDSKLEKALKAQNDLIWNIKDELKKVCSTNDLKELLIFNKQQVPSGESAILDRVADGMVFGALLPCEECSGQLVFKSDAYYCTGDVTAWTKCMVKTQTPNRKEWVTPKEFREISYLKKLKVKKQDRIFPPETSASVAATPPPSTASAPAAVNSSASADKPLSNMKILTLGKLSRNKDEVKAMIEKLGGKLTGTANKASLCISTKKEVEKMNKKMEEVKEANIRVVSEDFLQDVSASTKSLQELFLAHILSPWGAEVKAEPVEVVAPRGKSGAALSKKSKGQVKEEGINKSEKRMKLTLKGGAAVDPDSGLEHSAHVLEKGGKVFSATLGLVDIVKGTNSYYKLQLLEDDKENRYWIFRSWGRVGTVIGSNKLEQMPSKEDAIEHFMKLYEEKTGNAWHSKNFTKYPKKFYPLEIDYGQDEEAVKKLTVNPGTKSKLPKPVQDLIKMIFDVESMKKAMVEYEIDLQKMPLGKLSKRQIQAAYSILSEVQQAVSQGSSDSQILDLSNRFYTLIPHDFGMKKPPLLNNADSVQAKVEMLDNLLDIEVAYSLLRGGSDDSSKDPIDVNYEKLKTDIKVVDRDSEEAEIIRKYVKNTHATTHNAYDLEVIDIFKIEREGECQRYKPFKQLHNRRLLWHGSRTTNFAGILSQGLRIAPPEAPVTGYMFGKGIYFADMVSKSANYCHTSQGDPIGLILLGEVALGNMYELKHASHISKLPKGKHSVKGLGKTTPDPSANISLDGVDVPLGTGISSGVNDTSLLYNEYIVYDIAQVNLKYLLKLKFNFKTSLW

SMILES	Ki [1] [nM]	PF50 [2]	PF50 [3]	PF50 [4]	PF50 [5]
NC(=O)c1cccc2[nH]c(-c3ccc(CN4CCCCC4)cc3)nc12	7.2	–	–	–	–
CN1CCN(Cc2ccc(-c3nc4c(C(N)=O)cccc4[nH]3)cc2)CC1	8.7	–	–	–	–
CN(C)Cc1ccc(-c2nc3c(C(N)=O)cccc3[nH]2)cc1	4.5	1.9	4	1.7	1.6
NC(=O)c1cccc2[nH]c(-c3ccc(CN4CCOCC4)cc3)nc12	12	–	–	–	–
NC(=O)c1cccc2[nH]c(-c3cccc(CN4CCOCC4)c3)nc12	31	–	–	–	–
CN1CCN(Cc2cccc(-c3nc4c(C(N)=O)cccc4[nH]3)c2)CC1	9.8	–	–	–	–
CN(C)Cc1cccc(-c2nc3c(C(N)=O)cccc3[nH]2)c1	5.6	–	1.7	1.4	–
NC(=O)c1cccc2[nH]c(-c3ccc(CN4CCCC4)cc3)nc12	5.9	1.8	5.2	1.5	1.5
NC(=O)c1cccc2[nH]c(-c3ccc(CN(CCO)CCO)cc3)nc12	4.5	–	–	–	–
NC(=O)c1cccc2[nH]c(-c3cccc(CN4CCCC4)c3)nc12	10.2	–	1.7	1.1	–
NC(=O)c1cccc2[nH]c(-c3cccc(CN(CCO)CCO)c3)nc12	272	1.1	–	–	1.1

From ChEMBL document CHEMBL1148248, “Potentiation of cytotoxic drug activity in human tumour cell lines, by amine-substituted 2-arylbenzimidazole-4-carboxamide PARP-1 inhibitors” (Bioorg Med Chem Lett, 2004)
